Laboratory results from ChEMBL document CHEMBL2434820, “Design, synthesis, and biological evaluation of novel 2-ethyl-5-phenylthiazole-4-carboxamide derivatives as protein tyrosine phosphatase 1B inhibitors with improved cellular efficacy” (Eur J Med Chem, 2013).
Active and inactive are the calls of the source. The calls are words filed in the database; no cut-off is given here.

Tests used:
[1] = biological target: T1, Tyrosine-protein phosphatase non-receptor type 1 (Homo sapiens, UniProt P18031); test: Inhibition of GST-tagged PTP1B (unknown origin) using pNPP as substrate measured for 2 mins by colorimetric analysis
T1 sequence (P18031 whole entry): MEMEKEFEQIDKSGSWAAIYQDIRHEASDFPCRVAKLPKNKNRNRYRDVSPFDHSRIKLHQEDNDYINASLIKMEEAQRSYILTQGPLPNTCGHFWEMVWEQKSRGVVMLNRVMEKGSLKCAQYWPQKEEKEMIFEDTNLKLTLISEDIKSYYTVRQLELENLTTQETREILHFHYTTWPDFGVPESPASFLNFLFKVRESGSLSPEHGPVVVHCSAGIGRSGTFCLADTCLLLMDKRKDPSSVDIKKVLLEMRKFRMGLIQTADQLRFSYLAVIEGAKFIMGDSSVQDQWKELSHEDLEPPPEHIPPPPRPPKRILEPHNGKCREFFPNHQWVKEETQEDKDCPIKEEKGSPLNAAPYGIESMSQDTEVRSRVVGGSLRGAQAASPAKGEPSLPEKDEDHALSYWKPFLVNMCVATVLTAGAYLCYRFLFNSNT

[2] = biological target: Tyrosine-protein phosphatase non-receptor type 6 (Homo sapiens, UniProt P29350); test: Inhibition of SHP-1 (unknown origin)
[3] = biological target: Receptor-type tyrosine-protein phosphatase F (Homo sapiens, UniProt P10586); test: Inhibition of LAR (unknown origin)
[4] = biological target: T2, Tyrosine-protein phosphatase non-receptor type 2 (Homo sapiens, UniProt P17706); test: Inhibition of TCPTP (unknown origin)
T2 sequence (P17706 whole entry): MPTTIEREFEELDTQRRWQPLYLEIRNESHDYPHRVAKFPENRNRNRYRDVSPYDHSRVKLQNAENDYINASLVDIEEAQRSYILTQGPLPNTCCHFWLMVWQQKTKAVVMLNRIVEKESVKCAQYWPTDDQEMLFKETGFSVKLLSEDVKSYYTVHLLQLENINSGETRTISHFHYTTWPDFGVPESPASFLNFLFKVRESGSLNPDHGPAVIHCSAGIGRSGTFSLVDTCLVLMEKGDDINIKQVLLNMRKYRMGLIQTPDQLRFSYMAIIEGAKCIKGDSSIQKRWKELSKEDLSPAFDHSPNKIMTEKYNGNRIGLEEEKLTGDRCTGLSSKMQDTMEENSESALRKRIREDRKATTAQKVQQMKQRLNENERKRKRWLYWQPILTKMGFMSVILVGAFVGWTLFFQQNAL

[5] = biological target: T3, M-phase inducer phosphatase 2 (Homo sapiens, UniProt P30305); test: Inhibition of CDC25B (unknown origin)
T3 sequence (P30305 whole entry): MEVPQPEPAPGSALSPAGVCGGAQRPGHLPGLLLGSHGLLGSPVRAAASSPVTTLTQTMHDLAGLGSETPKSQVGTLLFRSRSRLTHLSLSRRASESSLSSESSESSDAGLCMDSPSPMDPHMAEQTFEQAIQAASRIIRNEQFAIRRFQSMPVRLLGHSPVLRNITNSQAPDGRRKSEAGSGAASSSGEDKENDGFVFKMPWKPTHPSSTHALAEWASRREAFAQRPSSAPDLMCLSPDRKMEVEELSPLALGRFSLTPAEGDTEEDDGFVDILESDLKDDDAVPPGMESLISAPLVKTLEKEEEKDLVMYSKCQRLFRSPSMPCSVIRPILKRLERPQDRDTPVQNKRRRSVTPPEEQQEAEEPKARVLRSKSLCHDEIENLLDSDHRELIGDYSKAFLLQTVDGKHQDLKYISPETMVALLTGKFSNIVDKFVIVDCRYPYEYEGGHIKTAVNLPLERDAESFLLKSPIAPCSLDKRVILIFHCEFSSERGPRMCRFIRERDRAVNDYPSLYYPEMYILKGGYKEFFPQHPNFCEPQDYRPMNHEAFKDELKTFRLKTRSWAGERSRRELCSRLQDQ

[6] = biological target: T4, Tyrosine-protein phosphatase non-receptor type 11 (Homo sapiens, UniProt Q06124); test: Inhibition of SHP-2 (unknown origin)
T4 sequence (Q06124 whole entry): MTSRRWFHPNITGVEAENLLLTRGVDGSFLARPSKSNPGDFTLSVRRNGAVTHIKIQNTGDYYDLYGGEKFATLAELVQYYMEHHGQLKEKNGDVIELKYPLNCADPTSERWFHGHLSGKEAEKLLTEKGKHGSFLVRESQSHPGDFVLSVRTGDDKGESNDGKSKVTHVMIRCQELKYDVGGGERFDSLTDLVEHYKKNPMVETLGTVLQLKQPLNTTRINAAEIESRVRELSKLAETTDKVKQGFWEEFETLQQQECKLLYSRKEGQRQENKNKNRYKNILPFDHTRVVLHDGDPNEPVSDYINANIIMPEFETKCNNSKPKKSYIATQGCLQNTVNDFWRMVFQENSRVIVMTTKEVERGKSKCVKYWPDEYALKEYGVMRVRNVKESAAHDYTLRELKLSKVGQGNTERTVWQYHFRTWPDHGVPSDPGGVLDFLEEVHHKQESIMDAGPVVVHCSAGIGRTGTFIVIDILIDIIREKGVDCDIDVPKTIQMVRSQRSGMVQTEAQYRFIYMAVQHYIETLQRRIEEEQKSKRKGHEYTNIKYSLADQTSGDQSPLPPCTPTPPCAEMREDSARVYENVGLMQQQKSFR

Homo sapiens = species on record: Homo sapiens; test: Selectivity ratio of IC50 for TCPTP (unknown origin) to IC50 for GST-tagged PTP1B (unknown origin)
[7] = biological target: T5, Tyrosine-protein phosphatase non-receptor type 1 (Homo sapiens) (UniProt P18031); test: Inhibition of PTP1B (unknown origin) expressed in CHO cells over-expressing human IR assessed as increase in insulin-mediated IR-beta phosphorylation preincubated for 2 hrs followed by insulin challenge for 10 mins by Western blotting analysis; format: cell-based
T5 sequence (whole entry): T1 sequence (P18031 whole entry)
Procedure, shortened: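 CHO cells overexpressing human IR, grown in Ham's F-12 with 10% FBS at 37 °C, 5% CO2. Cells were serum-starved 2 h, then exposed to compound for 2 h (0.2% DMSO vehicle; 1 mM sodium orthovanadate as positive control). They were then stimulated with 10 nM insulin for 10 min. Lysates were run on 8% SDS-PAGE and immunoblotted with anti-pTyr, using β-actin as the loading control.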

[8] = biological target: T5, Tyrosine-protein phosphatase non-receptor type 1 (Homo sapiens); conditions: CHO, 1.25 to 10 uM

Sequence of Tyrosine-protein phosphatase non-receptor type 6 (P29350 whole entry): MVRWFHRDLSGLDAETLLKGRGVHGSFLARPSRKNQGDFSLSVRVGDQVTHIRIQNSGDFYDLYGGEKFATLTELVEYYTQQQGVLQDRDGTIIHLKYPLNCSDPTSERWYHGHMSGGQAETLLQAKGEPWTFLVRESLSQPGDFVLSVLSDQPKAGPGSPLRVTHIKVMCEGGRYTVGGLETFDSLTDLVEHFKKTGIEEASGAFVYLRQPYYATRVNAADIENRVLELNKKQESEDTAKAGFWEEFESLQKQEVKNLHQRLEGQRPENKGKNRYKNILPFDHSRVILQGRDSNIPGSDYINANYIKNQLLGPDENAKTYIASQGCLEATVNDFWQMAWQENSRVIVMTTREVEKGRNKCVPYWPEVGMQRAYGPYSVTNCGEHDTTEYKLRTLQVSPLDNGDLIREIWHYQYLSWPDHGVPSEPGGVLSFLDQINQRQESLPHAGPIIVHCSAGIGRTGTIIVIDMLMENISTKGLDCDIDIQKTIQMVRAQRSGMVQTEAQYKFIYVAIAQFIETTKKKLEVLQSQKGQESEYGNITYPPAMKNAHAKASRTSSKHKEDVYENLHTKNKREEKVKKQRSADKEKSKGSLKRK
Sequence of Receptor-type tyrosine-protein phosphatase F (P10586 whole entry): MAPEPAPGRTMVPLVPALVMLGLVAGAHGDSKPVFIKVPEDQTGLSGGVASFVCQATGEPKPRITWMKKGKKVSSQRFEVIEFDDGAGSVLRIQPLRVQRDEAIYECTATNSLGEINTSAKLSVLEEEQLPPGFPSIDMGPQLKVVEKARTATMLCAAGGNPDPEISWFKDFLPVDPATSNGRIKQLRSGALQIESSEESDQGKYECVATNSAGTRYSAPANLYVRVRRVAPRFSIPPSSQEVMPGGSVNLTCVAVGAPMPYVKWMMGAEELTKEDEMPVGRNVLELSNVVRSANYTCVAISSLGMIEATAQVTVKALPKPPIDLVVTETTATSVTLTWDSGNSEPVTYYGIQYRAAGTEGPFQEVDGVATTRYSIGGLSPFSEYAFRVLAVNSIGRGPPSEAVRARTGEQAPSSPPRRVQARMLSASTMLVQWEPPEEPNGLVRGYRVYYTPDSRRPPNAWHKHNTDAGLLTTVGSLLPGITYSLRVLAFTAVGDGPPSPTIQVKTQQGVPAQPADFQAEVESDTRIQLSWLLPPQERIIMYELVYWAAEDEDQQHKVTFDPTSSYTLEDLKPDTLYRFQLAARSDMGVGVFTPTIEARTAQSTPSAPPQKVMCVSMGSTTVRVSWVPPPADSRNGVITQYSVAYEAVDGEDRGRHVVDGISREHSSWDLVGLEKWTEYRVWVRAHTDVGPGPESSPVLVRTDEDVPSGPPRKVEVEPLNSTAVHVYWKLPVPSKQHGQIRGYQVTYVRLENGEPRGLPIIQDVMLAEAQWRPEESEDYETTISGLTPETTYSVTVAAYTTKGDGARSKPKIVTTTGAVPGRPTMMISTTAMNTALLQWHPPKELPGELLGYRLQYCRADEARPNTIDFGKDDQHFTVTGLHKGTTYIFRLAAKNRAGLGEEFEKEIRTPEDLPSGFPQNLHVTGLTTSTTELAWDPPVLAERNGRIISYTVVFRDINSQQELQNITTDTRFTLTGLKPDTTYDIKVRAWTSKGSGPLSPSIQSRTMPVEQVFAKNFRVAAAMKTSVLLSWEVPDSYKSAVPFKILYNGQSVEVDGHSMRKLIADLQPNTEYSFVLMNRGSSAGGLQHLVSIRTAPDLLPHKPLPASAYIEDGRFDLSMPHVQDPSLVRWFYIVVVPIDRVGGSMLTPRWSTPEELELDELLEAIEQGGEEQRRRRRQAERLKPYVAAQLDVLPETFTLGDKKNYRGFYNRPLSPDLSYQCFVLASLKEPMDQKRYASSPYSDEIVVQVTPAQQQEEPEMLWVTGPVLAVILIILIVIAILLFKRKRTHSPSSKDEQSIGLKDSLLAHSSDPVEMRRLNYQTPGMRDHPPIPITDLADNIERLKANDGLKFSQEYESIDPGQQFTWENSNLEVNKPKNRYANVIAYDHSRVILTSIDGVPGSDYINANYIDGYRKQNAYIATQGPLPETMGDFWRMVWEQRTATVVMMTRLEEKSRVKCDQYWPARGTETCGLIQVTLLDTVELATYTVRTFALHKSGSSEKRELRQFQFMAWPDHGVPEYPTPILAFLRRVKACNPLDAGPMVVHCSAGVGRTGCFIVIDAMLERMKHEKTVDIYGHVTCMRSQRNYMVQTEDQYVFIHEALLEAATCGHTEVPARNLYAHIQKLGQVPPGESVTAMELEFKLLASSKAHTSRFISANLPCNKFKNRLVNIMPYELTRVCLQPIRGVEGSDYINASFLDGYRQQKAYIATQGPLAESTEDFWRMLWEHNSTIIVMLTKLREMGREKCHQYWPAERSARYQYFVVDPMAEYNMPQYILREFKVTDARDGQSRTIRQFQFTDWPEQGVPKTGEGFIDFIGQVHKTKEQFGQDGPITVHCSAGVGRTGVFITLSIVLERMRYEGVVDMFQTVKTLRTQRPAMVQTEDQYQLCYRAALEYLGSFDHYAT

COC(=O)c1cccc(NC(=O)c2csc([C@H](Cc3ccc(OCc4ccccc4)cc3)NC(=O)C3CCCCC3)n2)c1
IC50 [1]: 10.6 µM

O=C(CCc1c[nH]c2ccccc12)N[C@@H](Cc1ccc(OCc2ccccc2)cc1)c1nc(C(=O)Nc2cc(C(=O)O)ccc2F)c(-c2ccccc2)s1
IC50 [2]: 10.6 µM | IC50 [3]: > 20 µM | IC50 [1]: 1.12 µM | IC50 [4]: 3.98 µM | IC50 [5]: 9.74 µM | IC50 [6]: 10.1 µM | Ratio IC50 (Homo sapiens): 3.6

O=C(CCc1c[nH]c2ccccc12)N[C@@H](Cc1ccc(OCc2ccccc2)cc1)c1nc(C(=O)Nc2cccc(C(=O)O)c2)c(-c2ccccc2)s1
IC50 [2]: 7.53 µM | inhibition [7]: Dose-dependent effect | IC50 [3]: > 20 µM | IC50 [1]: 1.01 µM | IC50 [4]: 3.38 µM | IC50 [5]: 7.37 µM | IC50 [6]: 5.3 µM | Ratio IC50 (Homo sapiens): 3.3

O=C(CCc1c[nH]c2ccccc12)N[C@@H](Cc1ccc(OCc2ccccc2)cc1)c1nc(C(=O)Nc2ccc(C(=O)O)c(F)c2)c(-c2ccccc2)s1
IC50 [1]: 2.56 µM

COC(=O)c1cccc(NC(=O)c2nc([C@H](Cc3ccc(OCc4ccccc4)cc3)NC(=O)C3CCCCC3)sc2-c2ccccc2)c1
IC50 [1]: 3.79 µM

O=C(CCc1c[nH]c2ccccc12)N[C@@H](Cc1ccc(OCc2ccccc2)cc1)c1nc(C(=O)Nc2cccc(F)c2C(=O)O)c(-c2ccccc2)s1
IC50 [1]: 4.18 µM

C/C(=C/C(C)=C/c1csc([C@H](Cc2ccc(OCc3ccccc3)cc2)NC(=O)C2CCCCC2)n1)C(=O)O
inhibition [7]: inactive | IC50 [1]: 14.7 µM

O=C(O)c1cccc(NC(=O)c2csc([C@H](Cc3ccc(OCc4ccccc4)cc3)NC(=O)C3CCCCC3)n2)c1
IC50 [1]: 6 µM

O=C(O)c1cccc(NC(=O)c2nc([C@H](Cc3ccc(OCc4ccccc4)cc3)NC(=O)C3CCCCC3)sc2-c2ccccc2)c1
IC50 [2]: 6.93 µM | IC50 [3]: > 20 µM | IC50 [1]: 1.17 µM | IC50 [4]: 3.97 µM | IC50 [5]: 2.51 µM | IC50 [6]: 11.7 µM | Ratio IC50 (Homo sapiens): 3.4

O=C(CCc1c[nH]c2ccccc12)N[C@@H](Cc1ccc(OCc2ccccc2)cc1)c1nc(C(=O)Nc2ccc(C(=O)O)cc2F)c(-c2ccccc2)s1
IC50 [1]: 0.77 µM

C/C(=C/C(C)=C/c1nc([C@H](Cc2ccc(OCc3ccccc3)cc2)NC(=O)C2CCCCC2)sc1-c1ccccc1)C(=O)O
IC50 [1]: 10.9 µM | inhibition [8]: Active

CCOC(=O)/C(C)=C\C(C)=C\c1nc([C@H](Cc2ccc(OCc3ccccc3)cc2)NC(=O)C2CCCCC2)sc1CC(C)C
inhibition [7]: inactive | IC50 [1]: 9.54 µM

COC(=O)c1ccccc1NC(=O)c1csc([C@H](Cc2ccc(OCc3ccccc3)cc2)NC(=O)C2CCCCC2)n1
IC50 [1]: 8.79 µM

CCOC(=O)/C(C)=C\C(C)=C\c1nc([C@H](Cc2ccc(OCc3ccccc3)cc2)NC(=O)C2CCCCC2)sc1C
inhibition [7]: inactive | IC50 [1]: 13.5 µM

O=C(CCc1c[nH]c2ccccc12)N[C@@H](Cc1ccc(OCc2ccccc2)cc1)c1nc(C(=O)Nc2cc(Br)ccc2C(=O)O)c(-c2ccccc2)s1
IC50 [1]: 1.18 µM

O=C(O)c1ccc(NC(=O)c2csc([C@H](Cc3ccc(OCc4ccccc4)cc3)NC(=O)C3CCCCC3)n2)cc1
IC50 [1]: 4.88 µM

O=C(CCc1c[nH]c2ccccc12)N[C@@H](Cc1ccc(OCc2ccccc2)cc1)c1nc(C(=O)Nc2ccc(F)cc2C(=O)O)c(-c2ccccc2)s1
IC50 [1]: 2.82 µM

O=C(Nc1ccccc1C(=O)O)c1csc([C@H](Cc2ccc(OCc3ccccc3)cc2)NC(=O)C2CCCCC2)n1
IC50 [1]: 8.12 µM

O=C(CCc1c[nH]c2ccccc12)N[C@@H](Cc1ccc(OCc2ccccc2)cc1)c1nc(C(=O)Nc2ccc(C(=O)O)cc2)c(-c2ccccc2)s1
IC50 [1]: 2.28 µM

CCOC(=O)/C(C)=C\C(C)=C\c1csc([C@H](Cc2ccc(OCc3ccccc3)cc2)NC(=O)C2CCCCC2)n1
inhibition [7]: inactive

CCOC(=O)/C(C)=C\C(C)=C\c1nc([C@H](Cc2ccc(OCc3ccccc3)cc2)NC(=O)C2CCCCC2)sc1-c1ccccc1
inhibition [7]: inactive | IC50 [1]: 8.44 µM

O=C(CCc1c[nH]c2ccccc12)N[C@@H](Cc1ccc(OCc2ccccc2)cc1)c1nc(C(=O)Nc2cc(Cl)ccc2C(=O)O)c(-c2ccccc2)s1
IC50 [1]: 0.71 µM

O=C(CCc1c[nH]c2ccccc12)N[C@@H](Cc1ccc(OCc2ccccc2)cc1)c1nc(C(=O)Nc2ccccc2C(=O)O)c(-c2ccccc2)s1
IC50 [1]: 5.56 µM

O=C(CCc1c[nH]c2ccccc12)N[C@@H](Cc1ccc(OCc2ccccc2)cc1)c1nc(C(=O)Nc2ccc(Cl)c(C(=O)O)c2)c(-c2ccccc2)s1
IC50 [2]: 8.79 µM | IC50 [3]: > 20 µM | IC50 [1]: 1.42 µM | IC50 [4]: 3.36 µM | IC50 [5]: 4.94 µM | IC50 [6]: 6.79 µM | Ratio IC50 (Homo sapiens): 2.4

COC(=O)c1ccc(NC(=O)c2csc([C@H](Cc3ccc(OCc4ccccc4)cc3)NC(=O)C3CCCCC3)n2)cc1
IC50 [1]: 4.42 µM

COC(=O)c1cccc(NC(=O)c2nc([C@H](Cc3ccc(OCc4ccccc4)cc3)NC(=O)CCc3c[nH]c4ccccc34)sc2-c2ccccc2)c1
IC50 [1]: 2.68 µM

O=C(CCc1c[nH]c2ccccc12)N[C@@H](Cc1ccc(OCc2ccccc2)cc1)c1nc(C(=O)Nc2ccc(F)c(C(=O)O)c2)c(-c2ccccc2)s1
IC50 [1]: 1.62 µM
